The list is not random: actives were taken first. Their share in the collection is about 7.1%.
Cav3 T inh – human Cav3.2 channel inhibition, primary screen | 100,000 compounds, 4% hits | B-score at 10 µM | AID 449739 | Cav3.2-expressing cells, Fluo-4 calcium fluorescence FDSS; hits give low values;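 active = single-dose well whose peak fluorescence ratio is a statistical outlier from its plate by either plate-standardised score or position-corrected B-score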
HUVEC inhibit – blocks proliferation of human endothelial cells; 86,000 compounds, 1.1% hits; viability, % at 10 µM (by protocol); HUVEC proliferation, CellTiter-Glo luminescence, 72 h; hits give low values;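 active = viability at or below 30%; inactive = viability above 30%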
HCT116 PTEN-null – PTEN-deleted cell growth suppression; HCT116 PTEN-null viability, CellTiter-Glo, 60 h; hits give low values; viability, % at 10 µM; 140,000 compounds, 1.2% hits;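 active = viability at or below a set limit, 4 SD under the median of all tested compounds, cut at about 3.7% in these data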;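 also: PTEN knockout HCT116 line with beta catenin targeted HCT116 as companion control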
H69AR inhibit – growth inhibitors of human H69AR lung tumor cells; 85,000 compounds, 6% hits; H69AR lung tumor viability, ATP luminescence, 72 h; hits give low values; viability, % at 10 µM;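 active = viability at or below 40%; inactive = viability above 40%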;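 also: multidrug resistant small cell line overexpressing MRP-1 efflux transporter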
Lung fibro prol – blocks proliferation of human lung fibroblasts | LL 47 human lung fibroblast viability, ATP luminescence; hits give low values | viability, % at 10 µM | 85,000 compounds, 1.1% hits | AID 719;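 active = viability at or below 50% in the single dose screen; inactive = viability above 50%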;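 also: compound exposure lasted 72 h before the ATP readout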
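Assay system: human lung fibroblast line LL 47, low passage. Input: 1,150 fibroblasts seeded per well. Times: overnight cell rest, 72 h compound treatment at 37 °C. Evaluation: % viability of median cell-only signal. Technique: luminescent ATP detection, CellTiter-Glo. Control set: cell-only wells, no compound.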
HCT116 bCat-KO – beta-catenin-lacking colon tumor cell growth suppression; HCT116 beta-catenin knockout viability, CellTiter-Glo, 60 h; hits give low values; viability, % at 10 µM; 140,000 compounds, 1.5% hits;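 active = viability at or under a set limit, the compound median less 4 SD, cut at about 6% in these data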
Hits are given with their value; . = inactive; / = no result given.

SMILES | Cav3 T inh | HUVEC inhibit | HCT116 PTEN-null | H69AR inhibit | Lung fibro prol | HCT116 bCat-KO
O=C1NN(c2ccccc2)C(=O)/C1=C\c1cccc(OC(=O)c2cccs2)c1 | . | . | . | 3.8 | . | .
Fc1ccc(C(c2nnnn2C2CCCC2)N(Cc2ccco2)CC2CCCO2)cc1 (centres undefined) | -3.96 | . | . | . | . | .
CC(C)c1nc(N2CCN(C(=O)c3ccccc3)CC2)c(C#N)c2c1COC(C)(C)C2 | -6.2 | . | . | . | . | .
O=C(/C=C(/c1ccc(Cl)cc1)n1cncn1)c1ccccc1 | / | / | . | / | / | .
O=c1c2cc3ccccc3n2cnn1Cc1ccccc1F | . | . | . | 17 | . | .
Cc1[nH]n(-c2ccccc2)c(=O)c1/C=N/NC(=O)c1cccc([N+](=O)[O-])c1 | . | / | 2.6 | / | / | 2.4
COC(=O)c1cc(NC(=O)CC2SCCNC2=O)cc(C(=O)OC)c1 (centres undefined) | / | . | . | . | . | .
N#CC1=C2SCC(O)(c3ccccc3)N2C(=O)CC1c1ccccc1 (centres undefined) | . | . | . | 24.4 | 46.8 | .
COc1ccc(N=C2C(=Nc3ccc(OC)cc3)N(c3ccc(OC)cc3)C(=S)N2c2ccccc2)cc1 | . | / | . | / | / | .
COc1ccc2nc(NC(=O)C3CCCN(S(=O)(=O)c4c(C)noc4C)C3)sc2c1 (centres undefined) | . | . | . | 35 | . | .
COc1ccccc1NC(C)C(=O)N/N=C/c1ccccc1OCc1cccc(Br)c1 (centres undefined) | / | / | . | / | / | .
Cc1ccc(C(=O)NC(c2ccccc2)C(Cl)Cl)cc1 (centres undefined) | / | / | . | / | / | .
CC(/C=N/n1c(-c2ccc(Cl)cc2)n[nH]c1=S)=C\c1ccco1 | / | / | . | / | / | .
CCn1nnc(-c2ccccc2NC(=O)C(F)(F)F)n1 | . | . | . | / | . | .
Cc1ccc(-n2nc(C)c3c(C)c(CCC(=O)NCc4ccco4)c(C)nc32)cc1 | / | . | . | . | . | .
CC(C)(C)c1cc(S(=O)(=O)CCc2ccccn2)cc(C(C)(C)C)c1F | -4 | . | / | . | . | .
O=C(COc1ccc(Cl)cc1Cl)N1CCCN(C(=O)COc2ccc(Cl)cc2Cl)CC1 | -4.6 | / | . | / | / | .
O=C(NCCC1=CCCCC1)C(=O)NCC(c1ccco1)N1CCN(c2ccc(F)cc2)CC1 (centres undefined) | / | / | . | / | / | .
O=C1[C@@H]2Cc3c([nH]c4ccccc34)[C@@H](c3ccccc3)N2C(=O)[C@@H]2Cc3c([nH]c4ccccc34)[C@@H](c3ccccc3)N12 | / | / | 1.5 | / | / | 1.4
CCN(CC)C(=O)CC(c1ccc(N(C)C)cc1)c1c(O)cc(OC)cc1OC (centres undefined) | . | / | / | / | / | /
CC(=O)Nc1ccccc1/C=C/c1ccc2c(C)cc(C)c(O)c2n1 | / | / | 3.3 | / | / | .
Cc1cccc(C)c1-n1c(C)cc(/C=N/NC(N)=S)c1C | -5.9 | / | . | / | / | .
Cc1ccnc(SCc2cc(=O)c(OC(=O)c3ccc(S(=O)(=O)N(C)C)cc3)co2)n1 | / | / | . | / | / | .
Cc1c(/C=N/NC(=O)CNc2ccccc2)c2ccccn2c1C(=O)c1ccccc1 | / | / | . | / | / | .
O=C1C2C(C(=O)N1/N=C/c1cc(Br)cc([N+](=O)[O-])c1O)C1C=CC2C12CC2 (centres undefined) | -6 | / | . | / | / | .
SMILES | Cav3 T inh | HUVEC inhibit | HCT116 PTEN-null | H69AR inhibit | Lung fibro prol | HCT116 bCat-KO
CCCCCn1c(N2CCN(c3cccc(Cl)c3)CC2)nc2c1c(=O)[nH]c(=O)n2C | -5.4 | . | . | . | . | .
COc1ccc(N2CCCn3c2nc2c3c(=O)n(CCc3ccccc3)c(=O)n2C)cc1 | . | . | / | . | . | /
COC(C#CCCN(C)C)(c1ccccc1)c1ccccc1 | / | / | . | / | / | .
OC(COC(c1ccc(Cl)cc1)c1ccc(Cl)cc1)CN1CCCC1 (centres undefined) | . | . | . | 25 | . | .
Cc1ccc(NCc2nc3ccccc3n2CCOc2ccccc2)cc1 | / | / | . | / | / | .
O=C(Oc1oc(-c2ccco2)nc1C=Nc1ccccc1)c1ccco1 | / | . | . | 39 | . | .
O=C1C2C3C=CC(CNS(=O)(=O)c4ccccc4)(O3)C2C(=O)N1c1ccc(Cl)cc1 (centres undefined) | / | / | . | / | / | .
Cc1ccc(-c2cc(C(=O)Nc3ccc(S(=O)(=O)Nc4nccs4)cc3)c3ccccc3n2)c(C)c1 | / | / | . | / | / | .
O=C(Nc1cccc(-c2nc3ncccc3o2)c1)c1cc2ccccc2o1 | . | . | . | 16 | . | .
Cn1nc(CC(=O)Nc2ccc(N3CCN(C(=O)OC(C)(C)C)CC3)cc2)c2ccccc2c1=O | / | . | 1.1 | 37.2 | . | 1.2
